From PubChem BioAssay AID617 (SRMLSC, 2007)

The molecules below were run on E. coli BW25113 ΔtolC growth inhibition, OD615 (assay: growth inhibitors of E. coli tolC mutant, dose response, strain BW25113 ΔtolC::kan (AID 617);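 also: growth read after 20 h at 37 °C with compound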).
In short: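 Test system: E. coli BW25113 ΔtolC::kan bacteria | Amount: 1:1000 diluted subculture inoculum | Medium: LB plus kanamycin | Timing: 20 h exposure at 37 °C | Signal: Absorbance at 615 nm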
With `Cc1ccccc1-c1nc(CS(=O)(=O)CC(=O)N2CCc3ccccc3C2)c(C)o1` the IC50 was 31.7 µM.
Work on `Oc1ccc(Cl)cc1-c1cc(-c2ccccc2)n[nH]1` yielded an IC50 of 6.46 µM.
Work on `CCOC(=O)N1CCN(C(=O)COc2ccc(S(=O)(=O)Nc3ccc(OCC)cc3)cc2)CC1` yielded an IC50 of 2 µM.
In the case of `COc1ccc(-c2cc3nc4c(c(N5CCC6(CC5)OCCO6)n3n2)CCCC4)cc1`, the IC50 is reported as 28.8 µM.
Work on `Oc1ccc(Br)cc1-c1nc2cnccn2c1NC1CCCC1` yielded an IC50 of 10.5 µM.
Work on `CC1CC(N(C(=O)c2ccco2)c2ccccc2)c2ccccc2N1` (stereo not given) yielded an IC50 of 13.4 µM.
`CC(C)C(c1nnnn1C1CCCC1)N1c2ccccc2CC1C` (stereo not given) showed an IC50 of 20.8 µM.
Work on `CCOC(=O)c1ccccc1NC(=O)C(C)Oc1ccccc1` (stereo not given) yielded an IC50 of 30.3 µM.
With `CCN(CC)S(=O)(=O)c1ccc2[nH]cc(C(=O)NCCC3=CCCCC3)c(=O)c2c1` the IC50 was 5.15 µM.
Work on `CC1CC(C)CN(C(=O)CSc2nnc(-c3ccc(Cl)s3)o2)C1` (stereo not given) yielded an IC50 of 17.4 µM.
`Cc1ccsc1C(=O)Nc1nnc(-c2ccco2)o1` gave an IC50 of 3.92 µM.
`CCOC(=O)c1nnn(-c2nonc2-n2cccc2)c1CN1CCC(C)CC1` was tested, and the IC50 was 23.4 µM.
Molecule `Cc1onc(-c2ccccc2Cl)c1C(=O)Nc1sc2c(c1C#N)CCC2` has an IC50 of 7.5 µM.
In the case of `c1ccc(Cn2nnc3c(N4CCN(Cc5ccc6c(c5)OCO6)CC4)ncnc32)cc1`, the IC50 is reported as 22.6 µM.
Molecule `Brc1ccc(-c2nc(-c3ccccc3)no2)o1` has an IC50 of 30.1 µM.
`CCOC(=O)c1cc2oc(C)cc2n1CC(=O)OC1CCCCC1` was tested, and the IC50 was 17.6 µM.
For `CC1CCN(S(=O)(=O)c2ccc(Cl)cc2Br)CC1`, the IC50 was 17.5 µM.
`Cc1onc(-c2ccccc2)c1C(=O)OCC(=O)c1ccccc1` showed an IC50 of 24.2 µM.
`Cc1onc(-c2ccccc2)c1C(=O)Nc1nnc(COc2ccc(Cl)cc2)s1` was tested, and the IC50 was 2.99 µM.
Work on `CCCCc1cc(O)c(CCCC)c(O)c1` yielded an IC50 of 10.9 µM.
With `Cc1cccc(Cc2c(C)nc3c(C(=O)NCc4ccco4)cnn3c2C)c1` the IC50 was 49.6 µM.
Molecule `COC(=O)c1ccccc1NC(=O)c1ccc2c(c1)OCCO2` has an IC50 of 21.9 µM.
Work on `CCOC(=O)c1[nH]c2ccc(F)cc2c1NC(=O)CN1CCN(C/C=C/c2ccccc2)CC1` yielded an IC50 of 14.8 µM.
`NC1C2CN(c3nc4c(cc3F)c(=O)c(C(=O)O)cn4-c3ccc(F)cc3F)CC12` (stereo not given) was tested, and the IC50 was under 0.2 µM.
For `N#Cc1nc(-c2ccc(OCc3ccccc3Cl)cc2)oc1NCCCn1ccnc1`, the IC50 was 5.13 µM.
In the case of `N#Cc1c(NC(=O)c2ccc(Cn3cc(Br)cn3)o2)sc2c1CCCCCC2`, the IC50 is reported as 11.5 µM.
`Cc1nn(-c2nc3ccccc3[nH]2)c(N)c1-c1ccccc1` gave an IC50 of 59.4 µM.
Work on `O=C(CCc1nc(-c2ccccc2F)no1)Nc1ccc(Oc2ccccc2)cc1` yielded an IC50 of 9.55 µM.
`CCn1c(SC)nnc1-c1sc2cc(Cl)ccc2c1Cl` showed an IC50 of 11.6 µM.
With `C=C(C)COc1ccc(-c2n[nH]c(C)c2-c2ccccc2)c(O)c1` the IC50 was 8.47 µM.
`Cc1cccc(N2CCN(C(=O)c3cn(C)c(=O)c4c3c3ccccc3n4C)CC2)c1C` showed an IC50 of 16 µM.
For `CCNc1nc(SCc2ccccc2)nc(N2CCOCC2)n1`, the IC50 was 17.8 µM.
For `Cc1cc2c(cc(C(=O)OCC(=O)NCc3cccs3)n2C(C)C)o1`, the IC50 was 25 µM.
For `O=S(=O)(c1ccccc1)N1CCN(Cc2ccccc2C(F)(F)F)CC1`, the IC50 was 16.8 µM.
`O=C(Nc1ccc(Cl)cc1)N(Cc1cccs1)Cc1cccs1` was tested, and the IC50 was 10.7 µM.
With `CCCc1[nH]nc2c1C(c1ccc(OC)c(CSC3=NCCS3)c1)C(C#N)=C(N)O2` (stereo not given) the IC50 was 69.6 µM.
Molecule `COc1ccccc1N1CCN(C(=O)c2cc(-c3cccc(Cl)c3)on2)CC1` has an IC50 of 12.9 µM.
Molecule `CCOC(=O)c1cnn(-c2nc3sc4c(c3c(=O)[nH]2)CCCC4)c1N` has an IC50 of 0.28 µM.
For `Fc1cccc(Cl)c1Cn1nnc(-c2ccc3c(c2)OCO3)n1`, the IC50 was 20.3 µM.
Molecule `N#Cc1cn(CCOc2ccccc2F)c2ccccc12` has an IC50 of 16.1 µM.
For `O=C(OC1CCc2ccccc2C1=O)c1ccccc1O` (stereo not given), the IC50 was 27.7 µM.
For `O=C(Nc1ccc2c(c1)CCC2)C1COc2ccccc2O1` (stereo not given), the IC50 was 12.2 µM.
`COC(=O)c1ccsc1NC(=O)CN1CCN(c2ccc(F)cc2)CC1` gave an IC50 of 18.5 µM.
Work on `Cc1cccc(NC(=O)c2cc(NC(=O)C3CCCCC3C(=O)O)ccc2N2CCCCC2)c1` (stereo not given) yielded an IC50 of 6.1 µM.
Work on `O=c1c2c(nc3n1CCCCC3)-c1ccccc1CC21CCCC1` yielded an IC50 of 14.1 µM.
`CS(=O)(=O)N(Cc1nc2sc3c(c2c(=O)[nH]1)CCCC3)C1CCCCC1` gave an IC50 of 8.1 µM.
`N#Cc1nc(Cc2cccc3ccccc23)oc1NCCCn1ccnc1` showed an IC50 of 24.2 µM.
`O=C(Nc1ccc(Cl)cc1)NC1CCCC1Cc1ccco1` (stereo not given) gave an IC50 of 3.63 µM.
In the case of `N#Cc1nc(Cc2cccc3ccccc23)oc1NCc1ccc(F)cc1`, the IC50 is reported as 11.7 µM.
`CC(C)N1CCC2(CC1)N=C(c1ccc3c(c1)OCO3)CC(c1cc(Cl)ccc1O)N2` (stereo not given) showed an IC50 of 9.86 µM.
For `Cc1ccc(-n2c(=O)[nH]cc(C(=O)Nc3ccc4c(c3)OCCO4)c2=O)cc1C`, the IC50 was 26.9 µM.
Work on `CCOC(=O)N1CCN(c2nc(-c3ccc(F)cc3)cs2)CC1` yielded an IC50 of 32.4 µM.
Molecule `COc1ccc(CNc2nc3c(c(=O)n(Cc4ccc(F)cc4)c(=O)n3C)n2C)cc1` has an IC50 of 22.5 µM.
Work on `CC(=O)c1c(O)cc(C)n(Nc2nc(C)cc(C)n2)c1=O` yielded an IC50 of 13.1 µM.
Molecule `c1coc(CN(Cc2cccs2)Cc2nnnn2C2CCCCC2)c1` has an IC50 of 19.6 µM.
